Data published in ChEMBL document CHEMBL1933033, “Cytotoxic withanolide constituents of Physalis longifolia” (J Nat Prod, 2011).
pIC50: −log10 of the molar value.

Assays:
[1] = Cytotoxicity against human JMAR cells after 72 hrs by MTS assay; assay type: functional, cell-based
How it was run: (§1)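 MTS viability assay on HNSCC (JMAR, MDA-1986), melanoma (B16F10, SKMEL-28) and normal fetal fibroblast (MRC-5) cells. Pure compounds tested at ten concentrations from 50 nM to 20 μM. IC50 values derived from the concentration series.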

B16-F10 = test: Cytotoxicity against mouse B16F10 cells after 72 hrs by MTS assay; assay type: functional, cell-based; conditions: B16-F10, 72 h; how it was run: as §1
[2] = Cytotoxicity against human MDA1986 cells after 72 hrs by MTS assay; assay type: functional, cell-based; conditions: MDA1986, 72 h; how it was run: as §1
SK-MEL-28 = test: Cytotoxicity against human SK-MEL-28 cells after 72 hrs by MTS assay; assay type: functional, cell-based; conditions: SK-MEL-28, 72 h; how it was run: as §1
[3] = Cytotoxicity against human […] cells after 72 hrs by MTS assay; assay type: cell-based; how it was run: as §1

For `CC1=C(CO)C(=O)O[C@@H]([C@@H](C)[C@H]2CC[C@H]3[C@@H]4C[C@H]5O[C@]56[C@@H](O)[C@@H](OS(=O)(=O)O)CC(=O)[C@]6(C)[C@H]4CC[C@]23C)C1`, the pIC50 [1] was 6.32, the pIC50 (B16-F10) was 6.74 and the pIC50 [2] was 6.57. For the same compound, the pIC50 (SK-MEL-28) was 5.29 and the pIC50 [3] was 5.85.
With `CC1=C(CO)C(=O)O[C@@H]([C@@H](C)[C@H]2CC[C@H]3[C@@H]4C[C@H]5O[C@]56[C@@H](O)CCC(=O)[C@]6(C)[C@H]4CC[C@]23C)C1` the pIC50 [1] was < 5.00, the pIC50 (B16-F10) was < 5.00 and the pIC50 [2] was < 5.00. The pIC50 (SK-MEL-28) was < 5.00 and the pIC50 [3] was < 5.00.
With `CC1=C(CO)C(=O)O[C@@H]([C@@H](C)[C@H]2CC[C@H]3[C@@H]4C[C@H]5O[C@]56[C@@H](O)C=CC(=O)[C@]6(CO)[C@H]4[C@@H](O)C[C@]23C)C1` the pIC50 [1] was 6.11, the pIC50 (B16-F10) was 6.31 and the pIC50 [2] was 5.59. For the same compound, the pIC50 (SK-MEL-28) was 5.52 and the pIC50 [3] was 5.44.
With `CC1=C(CO[C@@H]2O[C@H](CO)[C@@H](O)[C@H](O)[C@H]2O)C[C@H]([C@@H](C)[C@H]2CC[C@H]3[C@@H]4C[C@H](O)C5=C(C(=O)C[C@H](O)C5)[C@H]4CC[C@]23C)OC1=O` [WITHALONGOLIDE L] the pIC50 [1] was < 5.00, the pIC50 (B16-F10) was < 5.00 and the pIC50 [2] was < 5.00. For the same compound, the pIC50 (SK-MEL-28) was < 5.00 and the pIC50 [3] was < 5.00.
Work on `CC(=O)OC[C@]12C(=O)C=C[C@H](O)[C@]13O[C@@H]3C[C@H]1[C@@H]3CC[C@H]([C@H](C)[C@H]4CC(C)=C(C)C(=O)O4)[C@@]3(C)CC[C@@H]12` yielded a pIC50 [1] of 6.92, a pIC50 (B16-F10) of 6.72 and a pIC50 [2] of 6.31. The pIC50 (SK-MEL-28) was 6.19 and the pIC50 [3] was 6.80.
With `CC1=C(CO)C(=O)O[C@@H]([C@@H](C)[C@H]2CC[C@H]3[C@@H]4CC=C5C[C@@H](O[C@@H]6O[C@H](CO)[C@@H](O)[C@H](O)[C@H]6O)CC(=O)[C@]5(CO)[C@H]4CC[C@]23C)C1` [WITHALONGOLIDE I] the pIC50 [1] was < 5.00, the pIC50 (B16-F10) was < 5.00 and the pIC50 [2] was < 5.00. For the same compound, the pIC50 (SK-MEL-28) was < 5.00 and the pIC50 [3] was < 5.00.
In the case of `CC1=C(CO[C@@H]2O[C@H](CO)[C@@H](O)[C@H](O)[C@H]2O)C[C@H]([C@@H](C)[C@H]2CC[C@H]3[C@@H]4CCC5=C(C(=O)C[C@H](O)C5)[C@H]4CC[C@]23C)OC1=O` [WITHALONGOLIDE M], the pIC50 [1] was < 5.00, the pIC50 (B16-F10) was < 5.00 and the pIC50 [2] was < 5.00. The pIC50 (SK-MEL-28) was < 5.00 and the pIC50 [3] was < 5.00.
For `CC1=C(CO)C(=O)O[C@@H]([C@@H](C)[C@H]2CC[C@H]3[C@@H]4C[C@@H]5O[C@@H]6CC(=O)[C@](C)([C@H]4CC[C@]23C)[C@@]5(O)[C@H]6O)C1`, the pIC50 [1] was < 5.00, the pIC50 (B16-F10) was < 5.00 and the pIC50 [2] was < 5.00. The pIC50 (SK-MEL-28) was < 5.00 and the pIC50 [3] was < 5.00.
With `CC1=C(CO)C(=O)O[C@@H]([C@@H](C)[C@H]2CC[C@H]3[C@@H]4C[C@H]5O[C@]56[C@@H](O)C=CC(=O)[C@]6(CO)[C@H]4CC[C@]23C)C1` the pIC50 [1] was 5.28, the pIC50 (B16-F10) was < 5.00 and the pIC50 [2] was 5.48. The pIC50 (SK-MEL-28) was 5.29 and the pIC50 [3] was < 5.00.
`CC1=C(CO)C(=O)O[C@@H]([C@@H](C)[C@H]2CC[C@H]3[C@@H]4C[C@H]5O[C@]56[C@@H](O)C=CC(=O)[C@]6(C)[C@H]4CC[C@]23C)C1` [WITHAFERIN A] gave a pIC50 [1] of 5.70, a pIC50 (B16-F10) of 6.54 and a pIC50 [2] of 6.10. For the same compound, the pIC50 (SK-MEL-28) was 5.40 and the pIC50 [3] was 6.70.
Work on `CC1=C(CO)C(=O)O[C@@H]([C@@H](C)[C@H]2CC[C@H]3[C@@H]4C[C@H]5O[C@]56[C@@H](O)[C@@H](OS(=O)(=O)O)CC(=O)[C@]6(CO)[C@H]4CC[C@]23C)C1` [WITHALONGOLIDE G] yielded a pIC50 [1] of 5.64, a pIC50 (B16-F10) of 5.89 and a pIC50 [2] of 5.70. The pIC50 (SK-MEL-28) was 5.32 and the pIC50 [3] was 5.48.
In the case of `CC1=C(CO[C@@H]2O[C@H](CO)[C@@H](O)[C@H](O)[C@H]2O)C[C@H]([C@@H](C)[C@H]2CC[C@H]3[C@@H]4CC(=O)C5=C(CC[C@@H](O)C5)[C@H]4CC[C@]23C)OC1=O` [WITHALONGOLIDE N], the pIC50 [1] was < 5.00, the pIC50 (B16-F10) was < 5.00 and the pIC50 [2] was < 5.00. The pIC50 (SK-MEL-28) was < 5.00 and the pIC50 [3] was < 5.00.
For `CC(=O)OC[C@]12C(=O)C=C[C@H](OC(C)=O)[C@]13O[C@@H]3C[C@H]1[C@@H]3CC[C@H]([C@H](C)[C@H]4CC(C)=C(C)C(=O)O4)[C@@]3(C)CC[C@@H]12`, the pIC50 [1] was 6.62, the pIC50 (B16-F10) was 6.89 and the pIC50 [2] was 6.96. The pIC50 (SK-MEL-28) was 6.57 and the pIC50 [3] was 6.29.
With `CC1=C(CO[C@@H]2O[C@H](CO)[C@@H](O)[C@H](O)[C@H]2O)C[C@H]([C@@H](C)[C@H]2CC[C@H]3[C@@H]4CC=C5C[C@@H](O)C[C@H](O)[C@]5(CO)[C@H]4CC[C@]23C)OC1=O` [WITHALONGOLIDE J] the pIC50 [1] was < 5.00, the pIC50 (B16-F10) was < 5.00 and the pIC50 [2] was < 5.00. The pIC50 (SK-MEL-28) was < 5.00 and the pIC50 [3] was < 5.00.
In the case of `CO[C@H]1CC(=O)[C@]2(C)[C@H]3CC[C@]4(C)[C@@H]([C@H](C)[C@H]5CC(C)=C(CO)C(=O)O5)CC[C@H]4[C@@H]3C[C@H]3O[C@]32[C@H]1O`, the pIC50 [1] was < 5.00, the pIC50 (B16-F10) was < 5.00 and the pIC50 [2] was < 5.00. For the same compound, the pIC50 (SK-MEL-28) was < 5.00 and the pIC50 [3] was < 5.00.
For `CC1=C(C)C(=O)O[C@@H]([C@@H](C)[C@H]2CC[C@H]3[C@@H]4C[C@H]5O[C@]56[C@@H](O)C=CC(=O)[C@]6(CO)[C@H]4CC[C@]23C)C1` [WITHALONGOLIDE B], the pIC50 [1] was 6.77, the pIC50 (B16-F10) was 6.70 and the pIC50 [2] was 5.89. The pIC50 (SK-MEL-28) was 5.41 and the pIC50 [3] was 6.40.
For `CO[C@H]1CC(=O)[C@]2(C)[C@@H]3[C@@H](C[C@H]4O[C@]42[C@H]1O)[C@@H]1CC[C@H]([C@H](C)[C@H]2CC(C)=C(CO)C(=O)O2)[C@@]1(C)C[C@@H]3O` [WITHALONGOLIDE E], the pIC50 [1] was < 5.00, the pIC50 (B16-F10) was 5.25 and the pIC50 [2] was 5.08. The pIC50 (SK-MEL-28) was < 5.00 and the pIC50 [3] was 5.14.
With `CC1=C(CO)C(=O)O[C@@H]([C@@H](C)[C@H]2CC[C@H]3[C@@H]4CC=C5C=CC(=O)[C@]5(C)[C@H]4CC[C@]23C)C1` [WITHALONGOLIDE F] the pIC50 [1] was < 5.00, the pIC50 (B16-F10) was < 5.00 and the pIC50 [2] was < 5.00. The pIC50 (SK-MEL-28) was < 5.00 and the pIC50 [3] was < 5.00.
With `CC1=C(CO[C@@H]2O[C@H](CO)[C@@H](O[C@@H]3O[C@@H](C)[C@H](O)[C@@H](O)[C@H]3O)[C@H](O)[C@H]2O)C(=O)O[C@@H]([C@@H](C)[C@H]2CC[C@H]3[C@@H]4C[C@H]5O[C@]56[C@@H](O)C=CC(=O)[C@]6(C)[C@H]4CC[C@]23C)C1` [WITHALONGOLIDE H] the pIC50 [1] was 5.09, the pIC50 (B16-F10) was < 5.00 and the pIC50 [2] was 5.09. For the same compound, the pIC50 (SK-MEL-28) was < 5.00 and the pIC50 [3] was 5.06.
With `CC1=C(CO[C@@H]2O[C@H](CO)[C@@H](O)[C@H](O)[C@H]2O)C[C@H]([C@@H](C)[C@H]2CC[C@H]3[C@@H]4C[C@H](O)c5cccc(O)c5[C@H]4CC[C@]23C)OC1=O` [WITHALONGOLIDESAPONIN] the pIC50 [1] was < 5.00, the pIC50 (B16-F10) was < 5.00 and the pIC50 [2] was < 5.00. The pIC50 (SK-MEL-28) was < 5.00 and the pIC50 [3] was < 5.00.
With `CO[C@H]1CC(=O)[C@]2(CO)[C@H]3CC[C@]4(C)[C@@H]([C@H](C)[C@H]5CC(C)=C(CO)C(=O)O5)CC[C@H]4[C@@H]3C[C@H]3O[C@]32[C@H]1O` [WITHALONGOLIDE D] the pIC50 [1] was 5.33, the pIC50 (B16-F10) was 5.49 and the pIC50 [2] was < 5.00. For the same compound, the pIC50 (SK-MEL-28) was 5.03 and the pIC50 [3] was 5.19.
`CC(=O)OCC1=C(C)C[C@H]([C@@H](C)[C@H]2CC[C@H]3[C@@H]4C[C@H]5O[C@]56[C@@H](OC(C)=O)C=CC(=O)[C@]6(COC(C)=O)[C@H]4CC[C@]23C)OC1=O` gave a pIC50 [1] of 6.80, a pIC50 (B16-F10) of 7.17 and a pIC50 [2] of 6.04. It also gave a pIC50 (SK-MEL-28) of 6.27 and a pIC50 [3] of 6.24.
With `CC1=C(CO)C(=O)O[C@@H]([C@@H](C)[C@H]2CC[C@H]3[C@@H]4C[C@H]5O[C@]56[C@@H](O)[C@@H](O)CC(=O)[C@]6(C)[C@H]4CC[C@]23C)C1` [VISCOSALACTONE B] the pIC50 [1] was < 5.00, the pIC50 (B16-F10) was < 5.00 and the pIC50 [2] was < 5.00. For the same compound, the pIC50 (SK-MEL-28) was < 5.00 and the pIC50 [3] was < 5.00.
In the case of `CC1=C(CO[C@@H]2O[C@H](CO)[C@@H](O)[C@H](O)[C@H]2O)C(=O)O[C@@H]([C@@H](C)[C@H]2CC[C@H]3[C@@H]4C[C@H]5O[C@]56[C@@H](O)C=CC(=O)[C@]6(C)[C@H]4CC[C@]23C)C1` [SITOINDOSIDE IX], the pIC50 [1] was 5.38, the pIC50 (B16-F10) was 5.43 and the pIC50 [2] was < 5.00. The pIC50 (SK-MEL-28) was 5.08 and the pIC50 [3] was 5.28.
With `CC(=O)OCC1=C(C)C[C@H]([C@@H](C)[C@H]2CC[C@H]3[C@@H]4C[C@H]5O[C@]56[C@@H](OC(C)=O)C=CC(=O)[C@]6(CO)[C@H]4CC[C@]23C)OC1=O` the pIC50 [1] was 6.85, the pIC50 (B16-F10) was 7.01 and the pIC50 [2] was 5.66. For the same compound, the pIC50 (SK-MEL-28) was 6.09 and the pIC50 [3] was 6.39.
